Assay results reported in ChEMBL document CHEMBL3352316, “Optimization of physicochemical properties and safety profile of novel bacterial topoisomerase type II inhibitors (NBTIs) with activity against Pseudomonas aeruginosa” (Bioorg Med Chem, 2014).
pIC50: −log10 of the molar value. In brackets after ≈: the same amount, converted by molar mass.

Columns and labels:
[1] = target: Voltage-dependent L-type calcium channel subunit alpha-1C (Homo sapiens, UniProt Q13936); experiment: Inhibition of […] channel Cav1.2 (unknown origin)
Chain of Voltage-dependent L-type calcium channel subunit alpha-1C (Q13936 whole entry): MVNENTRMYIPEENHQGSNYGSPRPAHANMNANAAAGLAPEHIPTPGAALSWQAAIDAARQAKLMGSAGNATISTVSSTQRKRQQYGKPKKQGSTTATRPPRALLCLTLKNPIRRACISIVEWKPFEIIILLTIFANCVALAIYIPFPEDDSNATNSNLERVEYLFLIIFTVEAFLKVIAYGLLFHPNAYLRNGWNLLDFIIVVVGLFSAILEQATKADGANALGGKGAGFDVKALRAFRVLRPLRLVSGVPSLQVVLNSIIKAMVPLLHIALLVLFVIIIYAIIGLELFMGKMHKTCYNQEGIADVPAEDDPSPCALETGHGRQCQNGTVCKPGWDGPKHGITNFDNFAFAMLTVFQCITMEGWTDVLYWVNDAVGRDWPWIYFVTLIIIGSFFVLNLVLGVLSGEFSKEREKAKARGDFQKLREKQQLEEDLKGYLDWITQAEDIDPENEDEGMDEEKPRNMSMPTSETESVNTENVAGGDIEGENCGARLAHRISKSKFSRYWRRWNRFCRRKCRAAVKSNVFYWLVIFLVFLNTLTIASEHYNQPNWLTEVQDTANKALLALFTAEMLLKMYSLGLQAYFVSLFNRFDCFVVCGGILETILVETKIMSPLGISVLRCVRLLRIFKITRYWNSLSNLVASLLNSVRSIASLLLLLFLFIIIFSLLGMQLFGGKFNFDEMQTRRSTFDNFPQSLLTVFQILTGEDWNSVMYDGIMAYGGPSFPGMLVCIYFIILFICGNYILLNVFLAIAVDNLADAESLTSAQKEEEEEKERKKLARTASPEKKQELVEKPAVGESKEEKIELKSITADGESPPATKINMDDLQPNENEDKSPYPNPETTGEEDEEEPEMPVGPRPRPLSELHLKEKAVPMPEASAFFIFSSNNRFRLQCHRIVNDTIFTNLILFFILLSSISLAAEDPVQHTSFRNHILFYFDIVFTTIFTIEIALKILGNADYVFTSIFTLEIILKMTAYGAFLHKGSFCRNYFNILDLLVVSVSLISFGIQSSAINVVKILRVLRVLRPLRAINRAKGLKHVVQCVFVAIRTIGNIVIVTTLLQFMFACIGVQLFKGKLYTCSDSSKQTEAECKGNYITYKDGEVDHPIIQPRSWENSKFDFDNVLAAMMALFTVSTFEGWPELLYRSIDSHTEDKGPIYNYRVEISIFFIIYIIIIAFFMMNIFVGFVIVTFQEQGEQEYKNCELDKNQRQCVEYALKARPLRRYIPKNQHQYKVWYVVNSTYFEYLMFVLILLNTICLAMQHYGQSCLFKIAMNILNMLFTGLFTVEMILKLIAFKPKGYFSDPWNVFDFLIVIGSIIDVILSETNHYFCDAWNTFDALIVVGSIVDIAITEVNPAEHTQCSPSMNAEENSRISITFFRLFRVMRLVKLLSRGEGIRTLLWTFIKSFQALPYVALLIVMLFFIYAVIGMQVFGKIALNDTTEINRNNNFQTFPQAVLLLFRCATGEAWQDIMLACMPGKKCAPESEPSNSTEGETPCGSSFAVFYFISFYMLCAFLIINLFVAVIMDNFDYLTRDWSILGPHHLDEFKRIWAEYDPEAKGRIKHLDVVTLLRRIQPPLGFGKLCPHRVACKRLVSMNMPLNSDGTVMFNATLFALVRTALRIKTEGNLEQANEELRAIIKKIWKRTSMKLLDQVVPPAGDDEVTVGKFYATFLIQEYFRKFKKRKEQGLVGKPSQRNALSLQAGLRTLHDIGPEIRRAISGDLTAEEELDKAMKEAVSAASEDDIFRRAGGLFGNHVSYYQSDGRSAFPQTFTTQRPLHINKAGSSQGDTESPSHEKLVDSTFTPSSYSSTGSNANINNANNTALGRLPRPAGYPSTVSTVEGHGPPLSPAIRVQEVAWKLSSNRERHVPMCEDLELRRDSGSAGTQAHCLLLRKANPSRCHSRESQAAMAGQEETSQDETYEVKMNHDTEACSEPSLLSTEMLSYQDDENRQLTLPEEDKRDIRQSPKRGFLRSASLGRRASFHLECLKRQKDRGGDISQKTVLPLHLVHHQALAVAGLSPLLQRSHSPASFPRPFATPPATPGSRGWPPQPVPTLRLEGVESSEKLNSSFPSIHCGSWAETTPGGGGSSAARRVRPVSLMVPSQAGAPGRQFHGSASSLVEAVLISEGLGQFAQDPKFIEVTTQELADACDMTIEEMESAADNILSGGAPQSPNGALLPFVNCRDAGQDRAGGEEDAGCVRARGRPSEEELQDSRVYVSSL
Summary of the method: (§1)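 Automated IonWorks patch clamp was run on CHO or HEK cells expressing each channel. A channel-specific voltage pulse was applied before compound and again about 3 min after addition.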

Escherichia coli = experiment: Antimicrobial activity against Escherichia coli W3110 after 18 to 20 hrs by broth microdilution; format: functional; settings: K-12 substr. W3110
Summary of the method: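 Broth microdilution followed CLSI guidelines in Mueller Hinton broth. Inocula were grown 18–20 h at 35 °C on blood agar. Compound in DMSO was tested in doubling dilutions from 64 to 0.06 µg/mL, at 2% DMSO final. Plates were incubated 18–20 h and read at OD 620 nm. MIC was taken as the concentration giving >90% growth inhibition.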

[2] = target: T1, A-type voltage-gated potassium channel KCND3 (Homo sapiens, UniProt Q9UK17); experiment: Inhibition of potassium channel Kv4.3 (unknown origin); summary of the method: as §1
T1 sequence (Q9UK17 whole entry): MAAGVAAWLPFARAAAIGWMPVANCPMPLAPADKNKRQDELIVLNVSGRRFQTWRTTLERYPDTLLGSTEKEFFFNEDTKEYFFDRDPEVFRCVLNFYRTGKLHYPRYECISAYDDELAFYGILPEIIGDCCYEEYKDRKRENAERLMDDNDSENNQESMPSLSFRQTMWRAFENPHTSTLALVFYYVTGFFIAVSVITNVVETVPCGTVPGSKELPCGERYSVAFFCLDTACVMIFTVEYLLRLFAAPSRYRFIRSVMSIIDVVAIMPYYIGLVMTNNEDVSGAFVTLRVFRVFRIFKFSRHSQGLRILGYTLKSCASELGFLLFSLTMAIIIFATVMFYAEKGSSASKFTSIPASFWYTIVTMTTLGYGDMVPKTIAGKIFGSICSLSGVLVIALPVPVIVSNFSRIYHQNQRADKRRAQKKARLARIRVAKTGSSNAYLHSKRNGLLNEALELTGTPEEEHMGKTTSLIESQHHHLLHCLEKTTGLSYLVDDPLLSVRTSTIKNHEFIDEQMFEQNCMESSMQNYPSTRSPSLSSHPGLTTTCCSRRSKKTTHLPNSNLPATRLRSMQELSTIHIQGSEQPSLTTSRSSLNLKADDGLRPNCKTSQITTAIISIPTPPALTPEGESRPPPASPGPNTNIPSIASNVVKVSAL

Pseudomonas aeruginosa [3] = experiment: Antimicrobial activity against Pseudomonas aeruginosa PAO1 in neutropenic mouse thigh infection model assessed as log reduction in CFU at 100 mg/kg/day, ip bid q12 regime starting 2 hrs after infection measured 24 hrs post start of treatment relative to control; format: functional; settings: route intraperitoneal
Summary of the method: (§2)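 CD-1 mice made neutropenic with intraperitoneal cyclophosphamide 4 days (150 mg/kg) and 1 day (100 mg/kg) before thigh infection with P. aeruginosa PAO1, target inoculum 5 × 10⁵ CFU. Groups of five dosed ip in 5% dextrose with lactic acid pH 5.0. Vehicle-only group included. Thighs removed 24 h after treatment start, weighed, homogenized and plated on tryptic soy agar, 37 °C overnight. Log CFU/g reduction is relative to starting inoculum.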

Pseudomonas aeruginosa [4] = experiment: Antimicrobial activity against Pseudomonas aeruginosa PAO1 in neutropenic mouse thigh infection model assessed as log reduction in CFU at 150 mg/kg/day, ip bid q12 regime starting 2 hrs after infection measured 24 hrs post start of treatment relative to control; format: functional; settings: route intraperitoneal; summary of the method: as §2
[5] = target: Voltage-gated inwardly rectifying potassium channel KCNH2 (Homo sapiens, UniProt Q12809); experiment: Inhibition of human ERG by cell-based patch clamp method
[6] = Fraction unbound in human plasma by LC/MS-MS analysis; format: ADME, cell-free
Summary of the method: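 Equilibrium dialysis: 10 µM compound was spiked into human plasma against phosphate buffer and rotated at 37 °C for 16 h. Plasma and buffer concentrations were quantified by LC/MS–MS with a C18 column and ESI MRM detection.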

Cavia porcellus = experiment: Cardiotoxicity in anesthetized guinea pig assessed as change in monophasic action potential duration at 90% repolarization at free drug 86 uM, iv as 17-min infusion; format: toxicity, organism-based; settings: in vivo
Summary of the method: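 Male guinea pigs were anaesthetized with Nembutal, ventilated, vagotomized and given propranolol 0.5 mg/kg iv. MAPD90 was recorded during pacing. Compound in 5% dextrose was infused iv over two 17-min periods: 17 mg/kg at 0.1 mL/kg min, then 51 mg/kg at 0.2 mL/kg min. Blood was sampled at each level, and % change was taken from each animal's time-zero baseline.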

[7] = target: Voltage-dependent T-type calcium channel subunit alpha-1H (Homo sapiens, UniProt O95180); experiment: Inhibition of […] channel Cav3.2 (unknown origin); summary of the method: as §1
Chain of Voltage-dependent T-type calcium channel subunit alpha-1H (O95180 whole entry): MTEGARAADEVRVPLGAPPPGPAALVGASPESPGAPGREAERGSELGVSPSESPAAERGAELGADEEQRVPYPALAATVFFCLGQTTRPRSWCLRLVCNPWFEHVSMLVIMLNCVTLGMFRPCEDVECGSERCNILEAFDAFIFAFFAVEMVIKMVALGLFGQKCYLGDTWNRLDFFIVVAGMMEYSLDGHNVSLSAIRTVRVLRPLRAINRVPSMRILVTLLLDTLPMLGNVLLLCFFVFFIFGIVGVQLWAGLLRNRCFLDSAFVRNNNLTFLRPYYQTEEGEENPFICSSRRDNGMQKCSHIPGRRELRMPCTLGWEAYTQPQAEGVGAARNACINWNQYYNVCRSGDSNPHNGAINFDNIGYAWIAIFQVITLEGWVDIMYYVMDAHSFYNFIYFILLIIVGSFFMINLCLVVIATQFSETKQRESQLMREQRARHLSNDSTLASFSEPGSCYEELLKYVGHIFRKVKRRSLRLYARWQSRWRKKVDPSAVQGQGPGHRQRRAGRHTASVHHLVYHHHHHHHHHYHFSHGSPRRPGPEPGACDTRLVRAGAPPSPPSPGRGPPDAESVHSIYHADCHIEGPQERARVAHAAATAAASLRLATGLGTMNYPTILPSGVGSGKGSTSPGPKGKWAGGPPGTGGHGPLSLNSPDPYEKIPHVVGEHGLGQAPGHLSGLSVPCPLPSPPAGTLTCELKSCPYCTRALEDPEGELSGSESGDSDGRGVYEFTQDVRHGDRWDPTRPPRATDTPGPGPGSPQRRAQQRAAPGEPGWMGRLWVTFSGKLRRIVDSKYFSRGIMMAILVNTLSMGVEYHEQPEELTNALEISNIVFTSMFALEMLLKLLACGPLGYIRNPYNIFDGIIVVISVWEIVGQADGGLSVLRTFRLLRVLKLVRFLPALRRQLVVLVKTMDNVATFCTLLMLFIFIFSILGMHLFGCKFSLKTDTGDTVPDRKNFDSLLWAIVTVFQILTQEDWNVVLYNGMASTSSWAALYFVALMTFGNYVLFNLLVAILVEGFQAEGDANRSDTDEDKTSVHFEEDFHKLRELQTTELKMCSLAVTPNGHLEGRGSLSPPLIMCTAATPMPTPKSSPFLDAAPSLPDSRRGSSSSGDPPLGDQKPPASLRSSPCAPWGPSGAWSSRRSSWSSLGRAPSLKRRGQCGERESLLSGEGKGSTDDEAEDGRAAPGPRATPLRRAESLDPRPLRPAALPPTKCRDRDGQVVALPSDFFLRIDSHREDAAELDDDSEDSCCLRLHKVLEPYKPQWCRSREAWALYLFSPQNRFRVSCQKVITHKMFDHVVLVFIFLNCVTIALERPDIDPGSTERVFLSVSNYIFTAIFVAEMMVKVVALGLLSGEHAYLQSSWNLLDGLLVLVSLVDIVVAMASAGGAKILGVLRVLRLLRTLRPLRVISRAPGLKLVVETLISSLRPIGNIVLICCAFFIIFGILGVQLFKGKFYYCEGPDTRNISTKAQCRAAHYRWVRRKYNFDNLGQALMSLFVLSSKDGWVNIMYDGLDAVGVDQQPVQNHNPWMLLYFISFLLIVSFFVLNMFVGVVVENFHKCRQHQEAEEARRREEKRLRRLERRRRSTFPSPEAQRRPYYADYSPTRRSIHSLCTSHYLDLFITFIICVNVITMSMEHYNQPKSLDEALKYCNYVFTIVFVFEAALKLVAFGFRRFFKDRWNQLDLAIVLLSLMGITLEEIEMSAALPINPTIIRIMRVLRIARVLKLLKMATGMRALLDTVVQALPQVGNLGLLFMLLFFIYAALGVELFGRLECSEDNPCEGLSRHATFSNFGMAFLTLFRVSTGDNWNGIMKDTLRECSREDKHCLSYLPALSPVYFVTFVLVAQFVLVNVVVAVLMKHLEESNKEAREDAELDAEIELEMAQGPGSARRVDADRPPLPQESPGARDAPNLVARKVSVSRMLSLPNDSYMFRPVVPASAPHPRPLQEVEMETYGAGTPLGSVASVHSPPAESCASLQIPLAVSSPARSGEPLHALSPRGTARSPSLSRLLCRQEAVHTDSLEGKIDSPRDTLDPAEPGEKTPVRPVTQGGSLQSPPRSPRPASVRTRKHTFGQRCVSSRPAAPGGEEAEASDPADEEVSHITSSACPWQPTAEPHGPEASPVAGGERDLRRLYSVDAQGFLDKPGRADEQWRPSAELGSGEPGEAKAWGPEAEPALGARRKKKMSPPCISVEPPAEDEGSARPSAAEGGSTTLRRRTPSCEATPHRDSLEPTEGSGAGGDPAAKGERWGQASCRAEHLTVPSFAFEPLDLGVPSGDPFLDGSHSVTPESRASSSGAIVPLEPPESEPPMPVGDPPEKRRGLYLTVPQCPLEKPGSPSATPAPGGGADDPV

[8] = Clearance in beagle dog at 10 mg/kg, iv; format: ADME, organism-based, Canis lupus familiaris; set-up: dose 10 mg/kg, route intravenous; settings: in vivo
Summary of the method: (§3)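 Male rats (Wistar Han) and Beagle dogs received 10 mg/kg as a 15 min iv infusion. Serial 200 µL whole-blood samples were taken from 0 to 24 h. Plasma levels were measured by LC–MS/MS against a standard curve after methanol protein precipitation. Parameters were estimated non-compartmentally.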

[9] = Ratio of fAUC to MIC in Pseudomonas aeruginosa PAO1 in neutropenic mouse thigh infection model at 150 mg/kg/day, ip bid q12h starting 2 h post infection; settings: route intraperitoneal
[10] = Ratio of fAUC to MIC in Pseudomonas aeruginosa PAO1 in neutropenic mouse thigh infection model at 200 mg/kg/day, ip bid q12h starting 2 h post infection; settings: route intraperitoneal
Pseudomonas aeruginosa [11] = experiment: Antimicrobial activity against Pseudomonas aeruginosa PAO1 in neutropenic mouse thigh infection model assessed as log reduction in CFU at 200 mg/kg/day, ip bid q12 regime starting 2 hrs after infection measured 24 hrs post start of treatment relative to control; format: functional; settings: route intraperitoneal; summary of the method: as §2
[12] = AUC in beagle dog at 10 mg/kg, iv; format: ADME, organism-based, Canis lupus familiaris; set-up: dose 10 mg/kg, route intravenous; settings: plasma; summary of the method: as §3
[13] = AUC(infinity) in neutropenic mouse at 200 mg/kg/day, ip bid of total 12 doses; format: ADME, organism-based; set-up: dose 200 mg/kg/day, time infinity, route intraperitoneal; settings: plasma
Summary of the method: (§4)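 CD-1 mice were made neutropenic with ip cyclophosphamide, 150 mg/kg at day −4 and 100 mg/kg at day −1, then infected in the thigh with P. aeruginosa PAO1. Dosing was ip, bid q12 from 2 h post-infection, in 5% dextrose with lactic acid pH 5.0. Groups of three mice were killed at timed intervals and cardiac-puncture plasma was analysed by LC–MS/MS.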

[14] = AUC(infinity) in neutropenic mouse at 100 mg/kg/day, ip bid of total 12 doses; format: ADME, organism-based; set-up: dose 100 mg/kg/day, time infinity, route intraperitoneal; settings: plasma; summary of the method: as §4
[15] = AUC(infinity) in neutropenic mouse at 150 mg/kg/day, ip bid of total 12 doses; format: ADME, organism-based; set-up: dose 150 mg/kg/day, time infinity, route intraperitoneal; settings: plasma; summary of the method: as §4
Canis familiaris = experiment: Cardiotoxicity in telemetered dog assessed as prolongation of QTc interval at 56 uM, iv as 1 hr infusion; format: toxicity, organism-based, Canis lupus familiaris; settings: in vivo, 4 h, in the assay text read “4 hr infusion” for “1 hr infusion”
Summary of the method: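 Dogs were dosed by iv infusion in vehicle adjusted to pH 4. ECG intervals were measured and QTcR was corrected for heart rate by individual-animal correction. % change in QTcR was taken against the matched time point of the same animal on vehicle. Infusion was 1 h at 5 mL/kg/h (5% dextrose) or 4 h at 2 mL/kg/h (5% mannitol/0.1 M tartaric acid), with readings at infusion end.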

[16] = Clearance in rat at 10 mg/kg, iv; format: ADME, organism-based; set-up: dose 10 mg/kg, route intravenous; settings: in vivo; summary of the method: as §3

| MIC90 (Escherichia coli) [µg/mL] | pIC50 [2] | fraction unbound [6] | pIC50 [7] | clearance [8] [mL/min/kg] | fAUC/MIC [9] | fAUC/MIC [10] | AUC [12] [ng·h/mL] | AUC(0-inf) [13] [ng·h/mL] | AUC(0-inf) [14] [ng·h/mL] | AUC(0-inf) [15] [ng·h/mL] | clearance [16] [mL/min/kg] | Compound | pIC50 [1] | FC (Pseudomonas aeruginosa [3]) | FC (Pseudomonas aeruginosa [4]) | pIC50 [5] | Activity (Cavia porcellus) | FC (Pseudomonas aeruginosa [11]) | Activity (Canis familiaris) [%] |
| --- | --- | --- | --- | --- | --- | --- | --- | --- | --- | --- | --- | --- | --- | --- | --- | --- | --- | --- | --- |
| < 0.06 | < 4.00 | 0.73 | < 4.00 | 14 | 16 | 23 | 12000 | 29900 | 14800 | 20100 | 46 | N[C@@H](Cn1c(=O)cnc2ccc(F)cc21)[C@H]1CC[C@H](NCc2ncc3c(n2)NC(=O)CO3)CC1 | < 3.48 | 0.2 | 1.3 | < 3.48 | Toxic | 2.5 | 9 |
| 0.13 (≈ 0.28 µM) | < 4.00 | – | < 4.00 | 8.5 | – | – | 6800 | – | – | – | 252 | COc1ccc2ncc(=O)n(CCN3CCC(NCc4ccc5c(n4)NC(=O)CO5)CC3)c2c1 | < 3.48 | – | – | – | – | – | – |
